The source made the active and inactive calls.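 How the source made its calls, unless noted: active means viability at or below 30% in both replicate assays; inconclusive means viability at or below 30% in just one of the two assays; inactive means the rest.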
Key:
[1] = reducers of endogenous Her2 protein level, primary screen, SKBR3 breast tumor cells, AlphaScreen, ATP viability (AID 461;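 active means Her2 level under about 52% in both replicate screens, with viability over 70% of control, limit read from the data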;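 on Her2 level: lower value means less Her2 protein in the cells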;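 on viability: percent of carrier control wells set as 100% viability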); conditions: 18-24 h, measured here: SKBR3 viability, ATP luminescence, at 10 µM
[2] = target: Receptor tyrosine-protein kinase erbB-2 (Homo sapiens) (UniProt P04626); assay: as above; conditions: 18-24 h, at 10 µM, stronger effect = lower value
Receptor tyrosine-protein kinase erbB-2 (Homo sapiens), sequence (P04626 whole entry, looked up): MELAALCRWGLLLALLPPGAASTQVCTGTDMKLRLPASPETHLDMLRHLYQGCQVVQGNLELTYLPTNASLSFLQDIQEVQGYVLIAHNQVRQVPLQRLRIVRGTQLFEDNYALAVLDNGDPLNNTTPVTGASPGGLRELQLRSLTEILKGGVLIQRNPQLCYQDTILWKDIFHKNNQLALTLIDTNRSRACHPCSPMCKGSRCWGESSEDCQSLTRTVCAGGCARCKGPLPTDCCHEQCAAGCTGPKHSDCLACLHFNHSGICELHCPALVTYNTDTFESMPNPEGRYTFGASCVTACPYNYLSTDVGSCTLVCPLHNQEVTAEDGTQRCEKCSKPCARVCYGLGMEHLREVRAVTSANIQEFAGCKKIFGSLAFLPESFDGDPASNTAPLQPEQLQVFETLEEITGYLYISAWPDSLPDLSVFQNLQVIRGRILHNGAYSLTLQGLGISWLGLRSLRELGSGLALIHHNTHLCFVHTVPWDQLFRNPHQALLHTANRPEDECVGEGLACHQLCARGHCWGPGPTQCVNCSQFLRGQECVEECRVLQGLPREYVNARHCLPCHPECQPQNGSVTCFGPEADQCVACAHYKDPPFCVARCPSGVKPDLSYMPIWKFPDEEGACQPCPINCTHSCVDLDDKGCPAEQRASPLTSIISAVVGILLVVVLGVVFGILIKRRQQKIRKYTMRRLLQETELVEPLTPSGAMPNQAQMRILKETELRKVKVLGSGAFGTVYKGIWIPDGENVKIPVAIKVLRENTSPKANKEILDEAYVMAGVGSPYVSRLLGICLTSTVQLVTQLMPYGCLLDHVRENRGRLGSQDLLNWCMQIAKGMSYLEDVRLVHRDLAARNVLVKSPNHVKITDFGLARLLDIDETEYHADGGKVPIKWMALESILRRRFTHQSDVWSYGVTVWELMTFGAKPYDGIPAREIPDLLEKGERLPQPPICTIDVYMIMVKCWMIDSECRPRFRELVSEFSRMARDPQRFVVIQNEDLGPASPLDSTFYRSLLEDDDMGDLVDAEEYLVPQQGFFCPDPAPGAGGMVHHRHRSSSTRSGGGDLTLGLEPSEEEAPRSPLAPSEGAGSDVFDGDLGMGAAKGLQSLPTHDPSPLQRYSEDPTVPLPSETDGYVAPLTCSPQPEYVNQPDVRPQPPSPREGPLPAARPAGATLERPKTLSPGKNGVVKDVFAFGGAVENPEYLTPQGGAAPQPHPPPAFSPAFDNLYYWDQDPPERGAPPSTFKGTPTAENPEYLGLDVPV

[3] = SK-BR-3 cell growth inhibitors, pilot screen, 24 h, human (AID 572;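 active means viability at or below 10% of carrier control in both of two separate runs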;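 further: compound exposure lasted between 18 and 24 h rather than exactly 24 h; 100% = carrier-treated control wells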); conditions: SK-BR-3 viability, CellTiter-Glo luminescence, at 10 µM, stronger effect = lower value
[4] = HUVEC growth inhibition – cell-based, human, primary screen (AID 575); conditions: HUVEC proliferation, CellTiter-Glo luminescence, 72 h; at 10 µM; stronger effect = lower value;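 further: 100% = median of untreated cell wells with 0.1% DMSO on each plate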
Outline: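 System – primary HUVEC, no more than 12 passages · Medium – Low-serum (2% FBS) EBM, supplemented · Times – 72 h exposure, 37 °C, 5% CO2, 30 min RT equilibration · Measured by – luminescent ATP assay · Read-out – % viability relative to median vehicle-well signal on each plate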

[5] = growth inhibitors of H69AR lung tumor, primary screen, human, duplicate replicates (AID 580;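 active means viability at or under a set limit in both replicates, limit being median viability minus 3 SD, cut at about 48% in these data, passing the limit was not always enough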;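 further: 100% = mean luminescence of untreated wells and 0% = no signal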); conditions: H69AR lung tumor cells viability, ATP luminescence, 72 h; at 10 µM; stronger effect = lower value
[6] = reversal of MRP1-mediated doxorubicin resistance, pilot screen, H69AR cells, doxorubicin co-treatment (AID 601;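 active means viability loss from added drug above about 55%, and viability with drug at most 40%, in both replicates, limit read from the data, passing the limit was not always enough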); conditions: CellTiter-Glo, 72 h, at 10 µM; for differential viability (reversal): stronger effect = higher value
[7] = 384-well plate pilot, post-Golgi transport modulator project, inhibition of yeast transport mutant growth (AID 636; in the data active means inhibition above about 31%); conditions: absorbance 615 nm, about 18 h, stronger effect = higher value
[8] = growth suppression of yeast trafficking mutant, preliminary HTS, modulators of trafficking downstream of Golgi apparatus project, 1536-format plate, OD 615 nm (AID 637; in the data active means inhibition above about 30%); conditions: yeast transport mutant growth, absorbance 615 nm, 18 h; stronger effect = higher value
[9] = H69AR cells + 2 uM doxorubicin, measured here: viability with 2 uM doxorubicin, stronger effect = lower value
[10] = H69AR cells, compound alone cytotoxicity

| SMILES | viability [1] [%] | Her2 level [2] | viability [3] | viability [4] | viability [5] | differential viability (reversal) ([6]; H69AR cells + 2 uM doxorubicin) | viability [6, 9] [%] | viability [6, 10] [%] | inhibition [7] | inhibition [8] |
| --- | --- | --- | --- | --- | --- | --- | --- | --- | --- | --- |
| CN(C)Cc1c(O)ccc2oc(Cc3ccccc3)cc12 | 90 | 86% (inactive) | 90% (inactive) | 91.2% (inactive) | 91% (inactive) | 11% (inactive) | 80 | 91 | -6.67% (inactive) | -2.42% (inactive) |
| CC1CN(c2nc3ccccc3nc2C(C#N)C(=O)OC2CCCCC2)CC(C)O1 (stereo not given) | 94 | 97% (inactive) | 94% (inactive) | 78.7% (inactive) | 96.1% (inactive) | 12.6% (inactive) | 83.5 | 96.1 | -5.07% (inactive) | 2.54% (inactive) |
| Cc1sc2ncnc(SCC(=O)N3CCCC3)c2c1C | 124 | 95.5% (inactive) | 124% (inactive) | 78.1% (inactive) | 93% (inactive) | 9.69% (inactive) | 83.3 | 93 | -2.08% (inactive) | 6.39% (inactive) |
| CN(C)c1cccc(C(=O)OCC(=O)NCc2ccco2)c1 | 102 | 86.5% (inactive) | 102% (inactive) | 87% (inactive) | 86.2% (inactive) | 7.69% (inactive) | 78.6 | 86.2 | -4.81% (inactive) | -2.22% (inactive) |
| CC(C)OC(=O)CSc1nnnn1-c1ccc2c(c1)OCCO2 | 99.5 | 84.5% (inactive) | 99.5% (inactive) | 99% (inactive) | 88.6% (inactive) | 6.42% (inactive) | 82.2 | 88.6 | -7.03% (inactive) | -2.33% (inactive) |
| CC(=O)Nc1sc2c(c1C#N)CCCCC2 | 132 | 113% (inactive) | 132% (inactive) | 82.2% (inactive) | 95.6% (inactive) | 5.43% (inactive) | 90.2 | 95.6 | -4.93% (inactive) | -2.54% (inactive) |
| CC1CCCN(c2ccc(C(=O)NCc3cccs3)cn2)C1 (stereo not given) | 98.5 | 89.5% (inactive) | 98.5% (inactive) | 96.1% (inactive) | 82.8% (inactive) | 4.85% (inactive) | 77.9 | 82.8 | -0.91% (inactive) | -2.86% (inactive) |
| Cc1ccc(C)c2[nH]c(=O)c(CCNC(=O)c3ccc(Br)o3)cc12 | 87 | 87% (inactive) | 87% (inactive) | 72.8% (inactive) | 89.3% (inactive) | 5.93% (inactive) | 83.4 | 89.3 | -7.81% (inactive) | -4.6% (inactive) |
| CCCCCn1c2nc3ccccc3nc2c2c(=O)n(CC(C)C)cnc21 | 116 | 103% (inactive) | 116% (inactive) | 103% (inactive) | 87.3% (inactive) | -3.98% (inactive) | 91.3 | 87.3 | -0.79% (inactive) | 3.55% (inactive) |
| CCCCCCNS(=O)(=O)c1ccc(Cl)s1 | 85 | 86.5% (inactive) | 85% (inactive) | 81.9% (inactive) | 89.1% (inactive) | 1.29% (inactive) | 87.8 | 89.1 | -4.4% (inactive) | 22.9% (inactive) |
| CCCOC(=O)/C(C(N)=NCc1ccccc1)=C(\O)OCCC | 82 | 95% (inactive) | 82% (inactive) | 82.6% (inactive) | 88.8% (inactive) | -4.66% (inactive) | 93.4 | 88.8 | 1.3% (inactive) | -2.79% (inactive) |
| COc1ccccc1C(=O)N1CCCC(c2nc(-c3cc(OC)c(OC)c(OC)c3)no2)C1 (stereo not given) | 120 | 90% (inactive) | 120% (inactive) | 99.4% (inactive) | 78.8% (inactive) | 23.2% (inactive) | 55.6 | 78.8 | -6.71% (inactive) | 7.3% (inactive) |
| Cn1c(N2CCC(C(N)=O)CC2)nc2c1c(=O)n(Cc1ccc(Br)cc1)c(=O)n2C | 95 | 84.5% (inactive) | 95% (inactive) | 98.5% (inactive) | 102% (inactive) | 8.06% (inactive) | 93.8 | 102 | 3.38% (inactive) | -5.08% (inactive) |
| O=C(Nc1cccc(F)c1)N1CC=C(n2c(=O)[nH]c3ccccc32)CC1 | 111 | 86.5% (inactive) | 111% (inactive) | 93.4% (inactive) | 81.9% (inactive) | 5.16% (inactive) | 76.7 | 81.9 | -4.21% (inactive) | 0.91% (inactive) |
| CCOC(=O)c1sc(NC(=O)COC(=O)Cn2cnc3ccccc32)c(C(=O)OCC)c1C | 96 | 78% (inactive) | 96% (inactive) | 68.4% (inactive) | 71.2% (inactive) | -8.35% (inactive) | 79.6 | 71.2 | -0.26% (inactive) | -4.44% (inactive) |
| Cc1ccc(-n2c(SCC3CCCCO3)nnc2-c2ccco2)cc1 (stereo not given) | 89 | 83% (inactive) | 89% (inactive) | 102% (inactive) | 91.4% (inactive) | 15.5% (inactive) | 75.9 | 91.4 | 0% (inactive) | -8.5% (inactive) |

| SMILES | viability [1] [%] | Her2 level [2] | viability [3] | viability [4] | viability [5] | differential viability (reversal) ([6]; H69AR cells + 2 uM doxorubicin) | viability [6, 9] [%] | viability [6, 10] [%] | inhibition [7] | inhibition [8] |
| --- | --- | --- | --- | --- | --- | --- | --- | --- | --- | --- |
| Nc1nonc1-c1noc(-c2ccccc2Br)n1 | 112 | 76.5% (inactive) | 112% (inactive) | 54.7% (inactive) | 95.1% (inactive) | 3.17% (inactive) | 92 | 95.1 | -6.62% (inactive) | 5.67% (inactive) |
| C(#Cc1ccccc1)Cn1nnc2ccccc21 | 80.5 | 86.5% (inactive) | 80.5% (inactive) | 99% (inactive) | 83.1% (inactive) | 7.46% (inactive) | 75.6 | 83.1 | 0.9% (inactive) | 4.33% (inactive) |
| C/C(N)=C(/C#N)C(=O)COC(=O)c1cc(S(=O)(=O)N2CCCCC2)ccc1C | 88.5 | 79.5% (inactive) | 88.5% (inactive) | 82.2% (inactive) | 95.8% (inactive) | 0.98% (inactive) | 94.8 | 95.8 | 0.38% (inactive) | -3.83% (inactive) |
| Cc1cc(=O)[nH]c(SCC(=O)NCc2ccco2)n1 | 95 | 106% (inactive) | 95% (inactive) | 88.6% (inactive) | 94.6% (inactive) | -5.85% (inactive) | 100 | 94.6 | -5.48% (inactive) | -2.38% (inactive) |
| N#Cc1nc(-c2cccs2)oc1NCc1ccc(Cl)cc1 | 111 | 88.5% (inactive) | 111% (inactive) | 64.9% (inactive) | 73.8% (inactive) | -14.1% (inactive) | 87.9 | 73.8 | -5.66% (inactive) | 0.65% (inactive) |
| CC(=O)C1=C(C)OC(N)=C(C#N)C1c1ccncc1 (stereo not given) | 133 | 80.5% (inactive) | 133% (inactive) | 115% (inactive) | 93.2% (inactive) | 8.39% (inactive) | 84.8 | 93.2 | -5.6% (inactive) | 5.41% (inactive) |
| COC(=O)c1ccc(C(=O)OC)c(NC(=O)Nc2ccc3c(c2)OCO3)c1 | 86.5 | 106% (inactive) | 86.5% (inactive) | 89.1% (inactive) | 92.7% (inactive) | -2.65% (inactive) | 95.4 | 92.7 | -0.78% (inactive) | -9.67% (inactive) |
| Cn1c(=O)cc(SCC(=O)NCC2CCCO2)c2ccc(Cl)cc21 (stereo not given) | 88.5 | 88% (inactive) | 88.5% (inactive) | 89% (inactive) | 85.1% (inactive) | -4% (inactive) | 89.1 | 85.1 | -0.26% (inactive) | -3.71% (inactive) |
| O=c1c2[nH]c3cccc(Cl)c3c2ncn1CCN1CCCCC1 | 103 | 83.5% (inactive) | 103% (inactive) | 101% (inactive) | 92.6% (inactive) | 4.01% (inactive) | 88.6 | 92.6 | -4.13% (inactive) | 0.49% (inactive) |
| CCOc1ccc(OCC)c(NC(=O)C2CCN(S(=O)(=O)c3cnc[nH]3)CC2)c1 | 95.5 | 99% (inactive) | 95.5% (inactive) | 96.2% (inactive) | 111% (inactive) | 11.1% (inactive) | 100 | 111 | -2.37% (inactive) | -2.74% (inactive) |
| Cc1occc1C(=O)Nc1cccnc1 | 101 | 92% (inactive) | 101% (inactive) | 100% (inactive) | 97.7% (inactive) | 3.58% (inactive) | 94.1 | 97.7 | -7.73% (inactive) | 2.9% (inactive) |
| COCCn1nnnc1C(c1cc2cc(C)cc(C)c2[nH]c1=O)N1CCN(c2ccccc2F)CC1 (stereo not given) | 102 | 81.5% (inactive) | 102% (inactive) | 78.4% (inactive) | 80.9% (inactive) | -5.39% (inactive) | 86.3 | 80.9 | -4% (inactive) | 1.8% (inactive) |
| COC(=O)/C=c1/s/c(=C(/C#N)C(=O)N2CCOCC2)n(-c2ccccc2)c1=O | 116 | 80.5% (inactive) | 116% (inactive) | 98.8% (inactive) | 88.8% (inactive) | -10.8% (inactive) | 99.6 | 88.8 | -7.4% (inactive) | -3.17% (inactive) |
| CCOC(=O)c1cc2ccc(OC)c(OC)c2c(=O)s1 | 98.5 | 94% (inactive) | 98.5% (inactive) | 83.9% (inactive) | 83.5% (inactive) | -0.1% (inactive) | 83.6 | 83.5 | 0.78% (inactive) | -7% (inactive) |
| Cc1nn(C)cc1/C=N/O | 100 | 105% (inactive) | 100% (inactive) | 95.8% (inactive) | 104% (inactive) | 7.1% (inactive) | 96.5 | 104 | -7.47% (inactive) | 1.45% (inactive) |
